In ChEMBL document CHEMBL1132413, “Mechanism-based competitive inhibitors of glyoxalase I: intracellular delivery, in vitro antitumor activities, and stabilities in human serum and mouse serum” (J Med Chem, 1999):

Assays:
[1] = tested on: Glyoxalase I (Homo sapiens); assay: The compound was tested for inhibitory activity against human glyoxalase I.
[2] = tested on: Glyoxalase I (Homo sapiens); assay: as above; remark: listed apart in the source
[3] = tested on: B16; assay: The compound was tested […] for 50% growth inhibition against B16 melanoma cells.; format: functional, Mus musculus
Method in brief: (§1)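 B16 melanotic melanoma cells in log growth were plated at 5000 cells/well in RPMI 1640 with 10% heat-inactivated FCS and gentamycin at 37 °C under 5% CO2. Cells were exposed for 48 h to at least five drug concentrations, in triplicate, with fresh diethyl ester added at 0, 12, 24 and 36 h. Cells were trypsinized and counted on a Coulter counter. Percentage growth was calculated NCI-style against time-zero and no-drug controls. TGI is 100% growth inhibition and GI50 is 50%. Mean ± SD comes from separate experiments.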

[4] = tested on: L1210; assay: The compound was tested […] for 50% cell killing against L1210 murine leukemia cells.; format: functional, Mus musculus
Method in brief: (§2)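 Cultured cells, not in vivo: log-phase cells seeded at 5000 cells/well in RPMI 1640/10% heat-inactivated FCS with gentamycin, 37 °C, 5% CO2. Exposed 48 h to at least five diethyl ester concentrations in triplicate, with fresh ester added at 0, 12, 24 and 36 h. B16 cells were trypsinised and L1210 cells washed. Counted by Coulter counter, viability by trypan blue. LC50 = concentration giving 50% cell killing.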

[5] = tested on: L1210; assay: The compound was tested […] for 50% growth inhibition against L1210 murine leukemia cells.; format: functional, Mus musculus
Method in brief: (§3)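 L1210 leukemia cells in log growth were seeded at 5000 cells/well in RPMI 1640 with 10% heat-inactivated FCS and gentamycin at 37 °C under 5% CO2. At least five concentrations spanning the GI50 were tested in triplicate for 48 h, with ester replenished at 0, 12, 24 and 36 h. Washed cells were Coulter-counted. PG = 100×(test−tzero)/(ctrl−tzero). TGI is 100% growth inhibition and GI50 is 50%. Mean ± SD comes from independent experiments.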

[6] = tested on: B16; assay: The compound was tested […] for 100% growth inhibition against B16 melanoma cells.; format: functional, Mus musculus
Method in brief: as §1

[7] = tested on: B16; assay: The compound was tested […] for 50% cell killing against B16 melanoma cells.; format: functional, Mus musculus
Method in brief: as §2

[8] = tested on: L1210; assay: The compound was tested […] for 100% growth inhibition against L1210 murine leukemia cells.; format: functional, Mus musculus
Method in brief: as §3

[9] = tested on: Glyoxalase I (Homo sapiens); assay: The compound was tested for inhibitory activity against human glyoxalase I.; remark: listed apart in the source

Row | Structure (SMILES) | Ki [1] [µM] | Ki [2] [µM] | GI50 [3] [µM] | LC50 [4] [µM] | GI50 [5] [µM] | TGI [6] [µM] | LC50 [7] [µM] | TGI [8] [µM] | Ki [9] [µM]
1 | CCOC(=O)CNC(=O)[C@@H](CSCc1ccc(Br)cc1)NC(=O)CCC(N)C(=O)OCC (some centres not stated) | 0.17 | 0.17 | 14 | 26 | 7 | 23 | 56 | 11 | 
2 | CCOC(=O)CNC(=O)C(CSC(=O)N(O)c1ccc(Cl)cc1)NC(=O)CCC(N)C(=O)OCC.Cl (configuration not stated) | 0.046 | 0.046 | 15 | 54 | 7 | ~23 | ~47 | 27 | 
3 | CCOC(=O)CNC(=O)C(CSC(=O)N(O)c1ccccc1)NC(=O)CCC(N)C(=O)OCC.Cl (configuration not stated) |  | 0.16 | >100 | 271 | 84 | >100 | >100 | 135 | 0.16
4 | CCOC(=O)CNC(=O)C(CSC(=O)N(O)c1ccc(Br)cc1)NC(=O)CCC(N)C(=O)OCC.Cl (configuration not stated) | 0.014 | 0.014 | 11 | 17 | 3 | 33 | 54 | 7 | 
